From ChEMBL document CHEMBL4831540, “Discovery of Aficamten (CK-274), a Next-Generation Cardiac Myosin Inhibitor for the Treatment of Hypertrophic Cardiomyopathy” (J Med Chem, 2021)
pIC50: −log10 of the molar value.

Key:
[1] = Metabolic stability in human liver microsomes assessed as intrinsic clearance measured upto 90mins by HPLC/MS/MS analysis; format: ADME, Microsome; settings: read-out: CLH
[2] = Plasma protein binding in rat plasma assessed as unbound concentration at 5 uM incubated for 6 hrs by HPLC analysis; format: ADME, cell-free
[3] = Inhibition of full-length myosin ATPase activity in bovine cardiac myofibrils; format: subcellular, Bos taurus, Heart
In short: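 Bovine cardiac myofibril ATPase assay run at a calcium level giving 75% of maximal activity.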

[4] = Metabolic stability in rat liver microsomes assessed as intrinsic clearance measured upto 90mins by HPLC/MS/MS analysis; format: ADME, Microsome; settings: read-out: CLH
[5] = Plasma protein binding in rat assessed as unbound fraction; format: ADME, cell-free
[6] = Clearance in Sprague-Dawley rat at 1 mg/kg; settings: in vivo
[7] = Half life in Sprague-Dawley rat at 1 mg/kg; format: ADME, organism-based; settings: in vivo
In short: (§1)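 Rat PK with iv and po administration at 1 mg/kg. Clearance and half-life came from the iv arm, and bioavailability from the iv/po comparison.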

[8] = Clearance in Sprague-Dawley rat at 1 mg/kg; format: ADME, organism-based; settings: in vivo; in short: as §1
[9] = Bioavailability in Sprague-Dawley rat at 1 mg/kg, po or 1 mg/kg, iv; format: ADME, organism-based; settings: in vivo; in short: as §1

SMILES | CLint scaled [1] | fraction unbound at 6 h, 5 µM [2] | pIC50 [3] | CLint scaled [4] | fraction unbound [5] | clearance [6] | half-life [7] | clearance [8] | bioavailability [9]
Cc1cc(C(=O)NC2CCc3cc(-c4noc(C)n4)ccc32)ccn1 (racemic) | < 11 mL/min/kg | 0.097 | 5.15 | < 21 mL/min/kg | – | – | – | – | –
CCc1nc(-c2ccc3c(c2)CCC3NC(=O)c2ccccc2)no1 (racemic) | > 62 mL/min/kg | 0.023 | 6.00 | > 124 mL/min/kg | – | – | – | – | –
Cc1cc(C(=O)NC2CCc3cc(-c4noc(C)n4)ccc32)on1 (racemic) | < 11 mL/min/kg | 0.072 | 5.09 | 48 mL/min/kg | – | – | – | – | –
CCc1nc(-c2ccc3c(c2)CC[C@H]3NC(=O)c2cnc(C)o2)no1 | < 11 mL/min/kg | 0.18 | 5.77 | < 21 mL/min/kg | 0.046 | 21 mL/min/kg | 246 min | 21 mL/min/kg | 13%
CCc1nc(-c2ccc3c(c2)CC[C@H]3NC(=O)c2ccnc(C)c2)no1 | < 11 mL/min/kg | 0.084 | 5.92 | 23 mL/min/kg | 0.021 | 13 mL/min/kg | 210 min | 13 mL/min/kg | 32%
Cc1nc(-c2ccc3c(c2)CCC3NC(=O)c2cnc(C)n2C)no1 (racemic) | < 11 mL/min/kg | 0.089 | 5.12 | < 21 mL/min/kg | – | – | – | – | –
Cc1cc(C(=O)N[C@@H]2CCc3cc(-c4noc(C(C)C)n4)ccc32)ccn1 | < 11 mL/min/kg | 0.053 | 5.57 | 23 mL/min/kg | – | 14 mL/min/kg | 276 min | 14 mL/min/kg | 79%
CCc1nc(-c2ccc3c(c2)CC[C@H]3NC(=O)c2ccnnc2)no1 | < 11 mL/min/kg | 0.31 | 5.92 | – | – | 44 mL/min/kg | 396 min | 44 mL/min/kg | 16%

The next lines start with the values.

CLint scaled [1] | fraction unbound at 6 h, 5 µM [2] | pIC50 [3] | CLint scaled [4] | fraction unbound [5] | clearance [6] | half-life [7] | clearance [8] | bioavailability [9] | SMILES
– | – | < 4.41 | – | – | – | – | – | – | Cn1cc(C(=O)N[C@@H]2CCc3cc(-c4noc(CCO)n4)ccc32)cn1
< 11 mL/min/kg | 0.1 | 6.10 | – | 0.051 | 40 mL/min/kg | 882 min | 40 mL/min/kg | 0% | CCc1nc(-c2ccc3c(c2)CC[C@H]3NC(=O)c2ocnc2C)no1
< 11 mL/min/kg | 0.064 | 5.60 | 46 mL/min/kg | – | – | – | – | – | Cc1nc(-c2ccc3c(c2)CCC3NC(=O)c2oncc2C)no1 (racemic)
– | – | 5.39 | – | – | – | – | – | – | CC(C)c1nc(-c2ccc3c(c2)CC[C@H]3NC(=O)c2cnn(C)c2)no1
24 mL/min/kg | 0.043 | 5.72 | > 124 mL/min/kg | – | – | – | – | – | Cc1nc(-c2ccc3c(c2)CCC3NC(=O)c2ccccc2)no1 (racemic)
< 11 mL/min/kg | 0.19 | 5.29 | < 21 mL/min/kg | – | – | – | – | – | Cc1nc(-c2ccc3c(c2)CCC3NC(=O)c2nnn(C)n2)no1 (racemic)
– | – | < 4.41 | – | – | – | – | – | – | COCCc1nc(-c2ccc3c(c2)CC[C@H]3NC(=O)c2cnn(C)c2)no1
– | – | < 4.41 | – | – | – | – | – | – | Cn1cc(C(=O)N[C@@H]2CCc3cc(-c4ncon4)ccc32)cn1
< 11 mL/min/kg | 0.049 | 5.72 | < 21 mL/min/kg | – | 3 mL/min/kg | 828 min | 3 mL/min/kg | 70% | Cc1cc(C(=O)N[C@@H]2CCc3cc(-c4noc(C5CC5)n4)ccc32)ccn1
< 11 mL/min/kg | 0.17 | 5.72 | < 21 mL/min/kg | 0.089 | 16 mL/min/kg | 276 min | 16 mL/min/kg | 52% | CC(C)c1nc(-c2ccc3c(c2)CC[C@H]3NC(=O)c2nnn(C)n2)no1
